pIC50: −log10 of the molar value. Values after ≈ are worked out from the molar mass of the structure shown. Active and inactive are the calls of the source. No cut-off for these calls is given here.
Key:
[1] = Inhibition of TarO in methicillin-resistant Staphylococcus aureus membranes assessed as reduction in C55-P-P-GlcNAc production using C55-P as substrate in presence of UDP-GlcNAc by LC-MS analysis
Staphylococcus aureus [2] = assay: Growth inhibition of methicillin-resistant Staphylococcus aureus COL after 20 hrs
Method in brief: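 MRSA COL grown with compound alone, with no antibiotic added. Growth read by OD600. The value is the minimum concentration that inhibits 95% of growth (iMITC95).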

[3] = tested on: Staphylococcus aureus subsp. aureus COL; assay: Inhibition of methicillin-resistant Staphylococcus aureus COL TarO assessed as compound concentration required for potentiation of imipenem-mediated bacterial growth inhibition by 95% after 20 hrs
Method in brief: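 MRSA COL grown with compound in the presence of imipenem at 4 μg/mL. Growth read by OD600. The value is the minimum concentration that inhibits 95% of growth (sMITC95).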

[4] = target: Mitogen-activated protein kinase 3 (Homo sapiens) (UniProt P27361); assay: Inhibition of ERK1 (unknown origin) at 10 uM relative to control
Homo sapiens [5] = organism: Homo sapiens; assay: Inhibition of TBOB binding to GABA-A receptor (unknown origin) at 10 uM relative to control
[6] = target: Cannabinoid receptor 1 (Homo sapiens) (UniProt P21554); assay: Inhibition of CB1 receptor (unknown origin) at 10 uM relative to control
[7] = AUC (0 to 24 hrs) in mouse at 100 mg/kg, po; assay type: ADME, organism-based; parameters: time < 24 hr, dose 100 mg/kg, route oral; details: in vivo
Homo sapiens [8] = organism: Homo sapiens; assay: Inhibition of PAF (unknown origin) at 10 uM relative to control
[9] = target: Histamine H2 receptor (Homo sapiens) (UniProt P25021); assay: Inhibition of H2 receptor (unknown origin) at 10 uM relative to control
Homo sapiens [10] = organism: Homo sapiens; assay: Inhibition of adenosine transporter (unknown origin) at 10 uM relative to control
[11] = Inhibition of methicillin-resistant Staphylococcus aureus COL TarO assessed as late stage targocil suppression after 20 hrs; parameters: species or system Staphylococcus aureus subsp. aureus COL
[12] = Inhibition of methicillin-resistant Staphylococcus aureus COL TarO assessed as suppression of bacteriophage K-mediated cell lysis; parameters: species or system Staphylococcus aureus subsp. aureus COL
[13] = Solubility of the compound in PBS buffer; assay type: physicochemical
[14] = AUC (0 to infinity) in rat at 1 mg/kg, iv; assay type: ADME, organism-based; parameters: dose 1 mg/kg, time infinity, route intravenous; details: in vivo
[15] = Clearance in rat at 1 mg/kg, iv; assay type: ADME, organism-based; details: in vivo
[16] = Terminal half life in rat at 1 mg/kg, iv; assay type: ADME, organism-based; details: in vivo, read-out: beta t1/2 (converted)
[17] = Volume of distribution at steady state in rat at 1 mg/kg, iv; assay type: ADME, organism-based; details: in vivo, read-out: Vdss
Staphylococcus aureus [18] = assay: Potentiation of imipenem-induced antibacterial activity against methicillin-resistant Staphylococcus aureus COL MB 5393 infected in neutropenic balb/c mouse assessed as reduction in bacterial burden in kidney at 10 mg/kg, sc administered three times per day at 2, 5 and 8 hrs post challenge cotreated with imipenem measured 24 hrs post challenge; assay type: functional, organism-based

Histamine H2 receptor (Homo sapiens), sequence (P25021 whole entry): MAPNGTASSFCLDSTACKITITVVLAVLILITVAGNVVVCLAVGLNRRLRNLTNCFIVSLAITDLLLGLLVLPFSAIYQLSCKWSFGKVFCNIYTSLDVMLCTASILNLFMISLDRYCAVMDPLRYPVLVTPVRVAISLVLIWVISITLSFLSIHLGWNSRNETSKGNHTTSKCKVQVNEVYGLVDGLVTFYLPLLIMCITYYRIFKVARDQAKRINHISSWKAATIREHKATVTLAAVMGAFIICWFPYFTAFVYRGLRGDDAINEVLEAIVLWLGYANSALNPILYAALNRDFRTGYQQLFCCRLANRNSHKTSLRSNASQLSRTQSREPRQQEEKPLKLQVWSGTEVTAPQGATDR
Cannabinoid receptor 1 (Homo sapiens), sequence (P21554 whole entry): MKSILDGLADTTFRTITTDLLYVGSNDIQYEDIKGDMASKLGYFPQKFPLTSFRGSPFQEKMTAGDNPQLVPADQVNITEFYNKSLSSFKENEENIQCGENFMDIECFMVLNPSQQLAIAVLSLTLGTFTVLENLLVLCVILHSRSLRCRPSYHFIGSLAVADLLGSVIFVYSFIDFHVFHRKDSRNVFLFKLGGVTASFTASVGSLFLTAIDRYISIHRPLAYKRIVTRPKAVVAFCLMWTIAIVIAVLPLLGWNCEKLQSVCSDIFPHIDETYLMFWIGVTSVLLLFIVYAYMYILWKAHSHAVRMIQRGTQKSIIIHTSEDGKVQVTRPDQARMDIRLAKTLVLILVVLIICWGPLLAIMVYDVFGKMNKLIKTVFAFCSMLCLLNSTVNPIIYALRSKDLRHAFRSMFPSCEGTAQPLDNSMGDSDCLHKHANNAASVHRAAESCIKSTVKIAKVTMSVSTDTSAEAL
Mitogen-activated protein kinase 3 (Homo sapiens), sequence (P27361 whole entry): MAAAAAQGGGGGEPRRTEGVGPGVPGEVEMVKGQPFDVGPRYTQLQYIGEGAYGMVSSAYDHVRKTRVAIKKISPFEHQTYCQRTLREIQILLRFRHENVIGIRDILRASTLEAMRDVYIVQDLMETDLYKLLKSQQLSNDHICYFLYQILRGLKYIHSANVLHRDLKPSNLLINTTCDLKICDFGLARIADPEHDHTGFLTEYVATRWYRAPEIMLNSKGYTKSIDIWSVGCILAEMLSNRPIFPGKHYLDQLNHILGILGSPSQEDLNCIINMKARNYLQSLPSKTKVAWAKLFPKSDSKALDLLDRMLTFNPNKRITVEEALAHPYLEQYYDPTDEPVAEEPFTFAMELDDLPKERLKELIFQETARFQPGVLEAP

| Structure (SMILES) | pIC50 [1] | MITC95 (Staphylococcus aureus [2]) [µM] | MITC95 [3] [nM] | other results |
| --- | --- | --- | --- | --- |
| COc1cc(C(F)(F)F)cc([C@H]2OC(=O)N(C(=O)NCc3cncc4ccccc34)[C@H]2CO)n1 | 7.10 | > 200 | 360 | – |
| C[C@H]1[C@@H](c2cc(C(F)(F)F)cc(C(F)(F)F)c2)OC(=O)N1C(=O)CCc1cncc2ccccc12 | 7.62 | > 200 | 23 | inhibition [4]: > 50%; inhibition (Homo sapiens [5]): > 50%; inhibition [6]: > 50%; AUC(0-t) at 24 h [7]: 1.7 µM·h; inhibition (Homo sapiens [8]): > 50%; inhibition [9]: > 50%; inhibition (Homo sapiens [10]): > 50% |
| C[C@H]1[C@@H](c2cc(C(F)(F)F)cc(C(F)(F)F)c2)OC(=O)N1C(=O)Cc1cncc2ccccc12 | 5.60 | > 200 | – | – |
| C[C@H]1[C@@H](c2cc(C(F)(F)F)ccn2)OC(=O)N1C(=O)NCc1cncc2ccccc12 | 5.28 | > 200 | 6250 | – |
| C[C@H]1[C@@H](c2cc(C(F)(F)F)cc(C(F)(F)F)c2)OC(=O)N1C(=O)CCCc1cccc2ccccc12 | 7.55 | > 200 | 125 | – |
| O=C(NCc1cncc2ccccc12)N1C(=O)O[C@H](c2cc(C(F)(F)F)cc(C(F)(F)F)c2)[C@@H]1CO | 6.76 to 6.77 | > 200 | 220 | pIC50 [11]: 6.30; pIC50 [12]: 5.90 |
| O=C(NCc1cncc2ccccc12)N1C(=O)O[C@H](c2cc(F)cc(C(F)(F)F)c2)[C@@H]1CCO | 5.33 | > 200 | 18000 | – |
| COc1cc(C(F)(F)F)cc([C@H]2OC(=O)N(C(=O)NCc3cncc4cccnc34)[C@H]2C)n1 | 6.59 | > 200 | 375 | pIC50 [11]: 6.70; pIC50 [12]: 6.22; solubility [13]: 32 µM (≈ 14.8 µg/mL) |
| C[C@H]1[C@@H](c2cc(C(F)(F)F)cc(C(F)(F)F)c2)OC(=O)N1CC(=O)Nc1cncc2ccccc12 | < 3.70 | – | > 200000 | – |
| O=C(NCc1cncc2cccnc12)N1C(=O)O[C@H](c2cc(C(F)(F)F)cc(C(F)(F)F)c2)[C@@H]1CO | 6.85 | > 200 | 390 | – |
| COc1cc(C(F)(F)F)cc([C@H]2OC(=O)N(C(=O)NCc3cncc4cccnc34)[C@H]2CO)n1 | 6.06 | > 200 | 900 | inhibition [4]: inactive; inhibition (Homo sapiens [5]): inactive; inhibition [6]: inactive; AUC(0-inf) [14]: 0.95 µM·h; inhibition (Homo sapiens [8]): inactive; inhibition [9]: inactive; clearance [15]: 36.8 mL/min/kg; half-life [16]: 28.8 min; Vd [17]: 1.2 L/kg; inhibition (Homo sapiens [10]): inactive; solubility [13]: 94 µM (≈ 44.9 µg/mL) |
| O=C(NCc1cncc2ccccc12)N1C(=O)O[C@H](c2cc(F)cc(C(F)(F)F)c2)[C@@H]1CO | 6.68 | > 200 | 320 | – |
| CC(=O)NC[C@H]1CN(c2ccc(N3CCOCC3)c(F)c2)C(=O)O1 | – | – | – | Activity (Staphylococcus aureus [18]): Active |
